According to PubChem BioAssay AID624079 (The Scripps Research Institute Molecular Screening Center, 2012):
pIC50: −log10 of the molar value. Values joined by “and” are separate entries in the source; they are usually repeats but may differ in a detail not shown here. Equal entries are not always repeated.

Molecular target: metallo-beta-lactamase VIM-2 (Pseudomonas aeruginosa)
Experiment: inhibition of VIM-2 nitrocefin cleavage – biochemical, absorbance, probe candidates and analogs, late-stage follow-up (AID 624079)
Settings: purified VIM-2, nitrocefin hydrolysis, epi-absorbance
Method in brief: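 system = purified VIM-2 enzyme | doses = dilution series with 60 µM top concentration | times = 15 min preincubation, 25 min nitrocefin hydrolysis, 25 °C, EDTA stop | measured by = hydrolysis product quenching plate fluorescence, 480 nm excitation, 530 nm emission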

Row | Compound | pIC50
1 | CN1CCN(NC(=O)CN2C(=O)/C(=C/c3c(Cl)cccc3Cl)SC2=S)CC1 | 5.40 and 5.34
2 | CN1CCN(NC(=O)CN2C(=O)/C(=C/c3c(Cl)ccc(Cl)c3Cl)SC2=S)CC1 | 6.26
